Measurements taken from ChEMBL document CHEMBL2029255, “Quantitative and site-directed chemical modification of hypocrellins toward direct drug delivery and effective photodynamic activity” (J Med Chem, 2012).
Converted amounts (≈) assume the structure as drawn. The source made the active and inactive calls. No cut-off for these calls is given here.

Columns and labels:
[1] = Drug uptake in liposomes after 2 hrs; assay type: ADME, subcellular, Liposome; conditions: artificial membrane
Procedure, shortened: (§1)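 Liposomes of egg phosphatidylcholine and cholesterol (film-ultrasonic method), 0.08 g/L in PBS pH 7.4. Compound from DMSO stock (2 mg/mL) diluted in PBS to 0–8 μM final, added to liposomes with stirring; absorption spectra recorded over time; peak absorbance plotted against concentration at the equilibration time (2, 4 or 5 h, depending on compound).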

[2] = Solubility of the compound in phosphate buffered saline at pH 7.4 after 12 hrs; assay type: physicochemical
Procedure, shortened: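 Compound dissolved in PBS (pH 7.4) at a series of concentrations, kept 12 h in dark; absorption spectra recorded and absorbance plotted against concentration to derive solubility; mean of three independent experiments ± SEM.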

[3] = 1-Octanol-phosphate buffered saline partition coefficient of the compound at pH 7.4
[4] = Photosensitization activity of the compound assessed as singlet oxygen production by DPA-bleaching method; assay type: physicochemical
BGC-823 [5] = test: Cytotoxicity against human BGC823 cells assessed as cell death up to 76 nM after 24 hrs by MTT assay; assay type: functional, cell-based
Procedure, shortened: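 Dark toxicity: BGC823 cells in DMEM/5% FBS seeded at 5 × 10^5 cells/mL, 24 h at 37 °C, 5% CO2; photosensitizer (0–76 nM) in FBS-free DMEM 5 h in dark; fresh medium, no irradiation, 24 h in dark; survival by MTT (90 min), formazan in DMSO, OD 570 nm.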

BGC-823 [6] = test: Cytotoxicity against human BGC823 cells assessed as cell death preincubated for 5 hrs in dark condition followed by irradiation with a 532 nm laser of 20 J/cm2 for 1000 seconds measured after 24 hrs by MTT assay; assay type: functional, cell-based; conditions: BGC-823, light or radiation study
Procedure, shortened: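 BGC823 cells in DMEM/5% FBS seeded at 5 × 10^5 cells/mL, 24 h at 37 °C, 5% CO2; photosensitizer (0, 19, 38, 57, 76 nM) in FBS-free DMEM, 5 h in dark; medium replaced, 532 nm laser irradiation 20 J/cm2 (20 mW/cm2) for 1000 s; 24 h dark; MTT 90 min, DMSO, OD 570 nm. IC50 = concentration killing 50% of cells.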

[7] = Drug uptake in liposomes after 5 hrs; assay type: ADME, subcellular, Liposome; conditions: artificial membrane; procedure, shortened: as §1
[8] = Drug uptake in liposomes after 4 hrs; assay type: ADME, subcellular, Liposome; conditions: artificial membrane; procedure, shortened: as §1
BGC-823 [9] = test: Cellular uptake in human BGC823 cells at 1 uM after 5 hrs by laser confocal fluorescence microscope analysis; assay type: ADME, cell-based; conditions: bgc-823, 5 h
Procedure, shortened: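 BGC823 cells seeded on coverslips at 1 × 10^5, grown overnight at 37 °C, 5% CO2; medium removed, incubated with compound (1 μM) 5 h at 37 °C; rinsed three times with PBS, imaged by confocal microscopy with 488 nm argon laser excitation, emission 650–750 nm collected. Control without photosensitizer.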

Drug uptake [1] | solubility at 12 h [2] | PC [3] | Drug uptake [7] | Drug uptake [8] | Drug uptake (BGC-823 [9]) | Compound | Activity [4] | Activity (BGC-823 [5]) | IC50 (BGC-823 [6])
– | 4.6 µg/mL (≈ 0.0087 mM) | – | 7 µM | – | – | COC1=C(C(C)=O)C2=C(C)Cc3c(OC)c(=O)c(O)c4cc(OC)c5c(OC)cc(O)c6c(c2c3c4c56)C1=O | 0.76 | inactive | 0.04 µM
– | 6600 µg/mL (≈ 10.2 mM) | 4.8 | – | – | – | COc1c2c3c4c(c(OC)c(=O)c5c(O)cc(OC)c(c6c(OC)cc(O)c(c1=O)c63)c54)C(/C(C)=N/CCCS(=O)(=O)O)=C(C)C2 | – | – | –

Second part, the compound before the results:

Compound | Drug uptake [1] | solubility at 12 h [2] | PC [3] | Drug uptake [7] | Drug uptake [8] | Drug uptake (BGC-823 [9]) | Activity [4] | Activity (BGC-823 [5]) | IC50 (BGC-823 [6])
COc1c2c3c4c(c(NCCS(=O)(=O)O)c(=O)c5c(O)cc(OC)c(c6c(OC)cc(O)c(c1=O)c63)c54)CC(C)=C2C(C)=O | 3 µM | 9200 µg/mL (≈ 14.8 mM) | 2.2 | – | – | – | – | – | –
COc1c2c3c4c(c(OC)c(=O)c5c(O)cc(OC)c(c6c(OC)cc(O)c(c1=O)c63)c54)C(/C(C)=N/CCCCCCS(=O)(=O)O)=C(C)C2 | – | 200 µg/mL (≈ 0.289 mM) | – | – | – | – | 1.01 | – | –
COc1c2c3c4c(c(OC)c(=O)c5c(O)cc(OC)c(c6c(OC)cc(O)c(c1=O)c63)c54)C(/C(C)=N/CCCCS(=O)(=O)O)=C(C)C2 | – | 3900 µg/mL (≈ 5.88 mM) | 7.5 | – | – | – | 0.94 | inactive | 0.054 µM
COc1c2c3c4c(c(OC)c(=O)c5c(O)cc(OC)c(c6c(OC)cc(O)c(c1=O)c63)c54)C(/C(C)=N/CCCCCS(=O)(=O)O)=C(C)C2 | – | 1700 µg/mL (≈ 2.51 mM) | 9 | – | 6.5 µM | Active | 0.98 | inactive | 0.022 µM
